Source: PMC5814546 (Clinical Pharmacokinetics, 2017)

Tests used:
[1] = Safety and tolerability, tablet single ascending dose study; type: in vivo, human
[2] = Safety and tolerability, capsule and tablet multiple ascending dose study; type: in vivo, human
Method in brief: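 Double-blind study; 12 per cohort randomized 3:1 to ALZ-801 or placebo. Cohort A fasted capsule: 171 mg once on day 1, twice daily days 2–7, then 256.5 mg days 8–14. Cohort D tablet 265 mg, ages 60–75, fed 30 min pre-dose: once day 1, twice daily days 2–6, once day 7. AEs recorded until follow-up call and coded by MedDRA v18.1.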

[3] = target: T1, organic anion transporter (OAT) 1 (Homo sapiens, UniProt Q4U2R8); test: Effect on renal transporters; type: in vitro ADME; conditions: concentrations up to 100 mM; data on file
T1 sequence (Q4U2R8 1-563): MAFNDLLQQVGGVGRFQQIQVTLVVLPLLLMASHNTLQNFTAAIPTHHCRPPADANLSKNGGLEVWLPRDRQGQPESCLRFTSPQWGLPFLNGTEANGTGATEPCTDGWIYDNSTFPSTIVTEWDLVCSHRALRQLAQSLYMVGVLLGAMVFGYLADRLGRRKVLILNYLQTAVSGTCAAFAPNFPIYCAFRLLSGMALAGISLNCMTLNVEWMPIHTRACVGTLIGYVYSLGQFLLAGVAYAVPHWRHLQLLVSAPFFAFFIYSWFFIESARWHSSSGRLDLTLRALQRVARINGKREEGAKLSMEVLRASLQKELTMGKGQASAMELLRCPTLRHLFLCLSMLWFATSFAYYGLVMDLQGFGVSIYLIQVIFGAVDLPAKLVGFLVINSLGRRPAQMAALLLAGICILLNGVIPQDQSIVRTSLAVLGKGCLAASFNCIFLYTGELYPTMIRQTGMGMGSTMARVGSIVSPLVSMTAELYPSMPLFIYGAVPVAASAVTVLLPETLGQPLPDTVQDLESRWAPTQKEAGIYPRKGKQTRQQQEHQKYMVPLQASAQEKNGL

[4] = Regimen A: 171 mg tablet, fasted, n = 10
[5] = Regimen B: 205 mg tablet, fasted, n = 11
[6] = Regimen C: 205 mg tablet, fed, n = 12
[7] = Part 1: Cohort A, 171 and 256.5 mg capsule, fasted
[8] = Part 1: Cohort B, 256.5 and 340 mg capsule, fasted
[9] = Part 1: Cohort C, 256.5 and 340 mg capsule, fed
[10] = Part 2: Cohort D, 265 mg tablet, fed
[11] = Week 1, Cohort A 171 mg bid, capsule, fasted
[12] = Week 1, Cohort B 256.5 mg bid, capsule, fasted
[13] = Week 1, Cohort C 256.5 mg bid, capsule, fed
[14] = Week 1, Cohort D 265 mg bid, tablet, fed
[15] = Week 2, Cohort A 256.5 mg qd, capsule, fasted
[16] = Week 2, Cohort B 340 mg qd, capsule, fasted
[17] = Week 2, Cohort C 340 mg bid, capsule, fed

Compound CC(C)[C@H](N)C(=O)NCCCS(=O)(=O)O [ALZ-801, 3-(L-valyl) amino-1-propanesulfonic acid] has a Chills [1, 4] of 0, a Flatulence [1, 4] of 0 and a Flushing [1, 4] of 0. The Gastrointestinal disorders [1, 4] was 4, the “General disorders and administration site conditions” value [1, 4] was 0 and the Headache [1, 4] was 0. For the same compound, the Nausea [1, 4] was 4, the Nervous system disorders [1, 4] was 0 and the Somnolence [1, 4] was 0. The “Subjects reporting AEs” value [1, 4] was 4, the Vascular disorders [1, 4] was 0 and the Vomiting [1, 4] was 1. It also gave a Chills [1, 5] of 0, a Flatulence [1, 5] of 0 and a Flushing [1, 5] of 0. The Gastrointestinal disorders [1, 5] was 4, the “General disorders and administration site conditions” value [1, 5] was 0 and the Headache [1, 5] was 0. It also gave a Nausea [1, 5] of 4, a Nervous system disorders [1, 5] of 0 and a Somnolence [1, 5] of 0. For the same compound, the “Subjects reporting AEs” value [1, 5] was 4, the Vascular disorders [1, 5] was 0 and the Vomiting [1, 5] was 1. The Chills [1, 6] was 0, the Flatulence [1, 6] was 0 and the Flushing [1, 6] was 0. For the same compound, the Gastrointestinal disorders [1, 6] was 0, the “General disorders and administration site conditions” value [1, 6] was 0 and the Headache [1, 6] was 0. The Nausea [1, 6] was 0, the Nervous system disorders [1, 6] was 0 and the Somnolence [1, 6] was 0. The “Subjects reporting AEs” value [1, 6] was 0, the Vascular disorders [1, 6] was 0 and the Vomiting [1, 6] was 0. For the same compound, the “Subjects reporting AEs” value ([1]; Regimen D: 342 mg (2 × 171 mg tablets), fed, n = 12) was 3, the Chills ([1]; Regimen D: 342 mg, fed, n = 12) was 0 and the Flatulence ([1]; Regimen D: 342 mg, fed, n = 12) was 0. The Flushing ([1]; Regimen D: 342 mg, fed, n = 12) was 0, the Gastrointestinal disorders ([1]; Regimen D: 342 mg, fed, n = 12) was 3 and the “General disorders and administration site conditions” value ([1]; Regimen D: 342 mg, fed, n = 12) was 0. The Headache ([1]; Regimen D: 342 mg, fed, n = 12) was 0, the Nausea ([1]; Regimen D: 342 mg, fed, n = 12) was 3 and the Nervous system disorders ([1]; Regimen D: 342 mg, fed, n = 12) was 0. It also gave a Somnolence ([1]; Regimen D: 342 mg, fed, n = 12) of 0, a Vascular disorders ([1]; Regimen D: 342 mg, fed, n = 12) of 0 and a Vomiting ([1]; Regimen D: 342 mg, fed, n = 12) of 0. The onset of nausea ([1]; following fasted dosing) was 0.5 to 1 h, the onset of nausea ([1]; following fed dosing) was 1.5 to 2.5 h and the tolerability ([1]; tablet SAD study (Study 3)) was “well tolerated”. For the same compound, the “incidence of TEAEs” value ([2]; 265 mg twice daily, fed state) was “equivalent to placebo”, the “total number of TEAEs” value ([2]; ALZ-801 dosing in the fasting state) was 65 and the “No. of deaths (all causes)” value [2, 7] was 0. The “No. of deaths resulting from AEs” value [2, 7] was 0, the “Subjects affected by SAE/exposed” value [2, 7] was 0/9 and the “No. of deaths (all causes)” value [2, 8] was 0. The “No. of deaths resulting from AEs” value [2, 8] was 0, the “Subjects affected by SAE/exposed” value [2, 8] was 0/9 and the “No. of deaths (all causes)” value [2, 9] was 0. The “No. of deaths resulting from AEs” value [2, 9] was 0, the “Subjects affected by SAE/exposed” value [2, 9] was 0/9 and the “No. of deaths (all causes)” value [2, 10] was 0. The “No. of deaths resulting from AEs” value [2, 10] was 0, the “Subjects affected by SAE/exposed” value [2, 10] was 0/9 and the “TEAEs: Nausea” value [2, 11] was 3 (33.3) cases (%). For the same compound, the “TEAEs: Vomiting” value [2, 11] was 0 cases (%), the “TEAEs: Nausea” value [2, 12] was 4 (44.4) cases (%) and the “TEAEs: Vomiting” value [2, 12] was 2 (22.2) cases (%). The “TEAEs: Nausea” value [2, 13] was 5 (55.6) cases (%), the “TEAEs: Vomiting” value [2, 13] was 2 (22.2) cases (%) and the “TEAEs: Nausea” value [2, 14] was 3 (33.3) cases (%). The “TEAEs: Vomiting” value [2, 14] was 1 (11.1) cases (%), the “TEAEs: Nausea” value [2, 15] was 3 (33.3) cases (%) and the “TEAEs: Vomiting” value [2, 15] was 0 cases (%). For the same compound, the “TEAEs: Nausea” value [2, 16] was 0 cases (%), the “TEAEs: Vomiting” value [2, 16] was 2 (22.2) cases (%) and the “TEAEs: Nausea” value [2, 17] was 0 cases (%). The “TEAEs: Vomiting” value [2, 17] was 0 cases (%) and the tolerability ([2]; doses of up to 340 mg twice daily) was “well tolerated”.

With NCCCS(=O)(=O)O [tramiprosate, 3-amino-1-propanesulfonic acid] the “effect on renal transporter” value [3] was “no effect”.
